# Measured values collected from several papers.
# Medium: plasma
# Route: oral
Compound,system,conditions,Cmax
C[C@@]1(c2cc(NC(=O)c3ccc(C#N)cn3)ccc2F)C=CSC(N)=N1,human,"10 mg, single dose",83.9 ng/mL
COc1ccc([C@@H]2CN(C(=O)[C@@H](O)CO)C[C@@]2(C)[C@@H](C)O)cc1OC1CN(c2ccc(C)cn2)C1,human,"40 mg, single dose, healthy volunteers",799 ng/mL
COCCOc1cnc2ccn([C@H](C)c3nnc4c(F)cc(-c5cnn(C)c5)cn34)c(=O)c2c1,human,"25 mg, multiple doses, once daily, patients",600 ng/mL
COc1cc(C(=O)NC2CCN(C)CC2)c(F)cc1Nc1ncc(C(F)(F)F)c(Oc2cccc3c2C(=O)N(C)C3)n1,human,"300 mg, multiple doses, once daily, steady state, patients",5.06 µM
CCn1c(=O)c(-c2cc(NC(=O)Nc3ccccc3)c(F)cc2Br)cc2cnc(NC)cc21,human,"50 mg, single dose, patients",339 ng/mL
FC(F)(F)c1ccc(CNc2ccc(Cc3c[nH]c4ncc(Cl)cc34)cn2)cn1,human,"800 mg, multiple doses, patients",6780 ng/mL
CO[C@H]1CC[C@H](N2C(=O)CNc3ncc(-c4ccc(C(C)(C)O)nc4)nc32)CC1,human,"45 mg, multiple doses, patients",417 ng/mL
CCc1nc2c(C)cc(N3CCN(CC(=O)N4CC(O)C4)CC3)cn2c1N(C)c1nc(-c2ccc(F)cc2)c(C#N)s1,human,"1000 mg, single dose, fed, healthy volunteers",11800 ng/mL
CC(C)(Sc1ccncc1-c1ccc(C#N)c2ccccc12)C(=O)O,male human,"20 mg, single dose, fasted, healthy volunteers",384 ng/mL
Cn1cc(-c2ccc(S(=O)(=O)[C@@H]3C[C@@H](C(=O)NC4(C#N)CC4)N(C(=O)C4(C(F)(F)F)CC4)C3)c(C(F)(F)F)c2)cn1,human,"300 mg, single dose, fasted, healthy volunteers",1070 ng/mL
CC(C)n1cc(C#N)c2cc(-n3cc(C(=O)O)cn3)ccc21,human,"25 mg, single dose, fasted, healthy volunteers",978 ng/mL
CC(C)(O)c1ccccc1-c1ccc2[nH]c(/C=C/c3ccc(C(F)(F)F)cc3)nc2c1,male human,"60 mg, single dose, fasted, healthy volunteers",177 ng/mL
